A1 inh: inhibitors of the anti-apoptotic protein A1, read as caspase activation | caspase activation, % (test concentration not listed) | 0.066% of 330,000 active | AID 2462 | MEF A1-2A-BIM cells, Caspase-Glo 3/7 luminescence, 3 h; percent of clofoctol response, vehicle zero;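 active = over half of replicate activation scores above 10%, or exactly half above 10 with the replicate mean above 10; inconclusive = replicate mean below 10 yet half the replicates above 10; inactive = over half of replicates below 10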
Calb FLC: affects C. albicans growth with fluconazole. C. albicans CaCi-2 + fluconazole, Alamar Blue growth, 48 h. growth inhibition, % (concentration not given with the values). 0.57% of 300,000 active;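 active = growth inhibition above about 58% in most replicates, limit read from the data, passing the limit was not always enough; inconclusive = exactly half the replicates above a set limit; inactive = most replicates below a set limit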;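 also: all wells also contain fluconazole at 8 µg/ml as a sub-toxic cotreatment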
T cruzi repl: blocks replication of Trypanosoma cruzi; T. cruzi beta-gal in NIH3T3, luminescence, 90 h; 1.4% of 300,000 active; inhibition, % (concentration not given with the values); AID 1885;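 active = mean inhibition across valid replicates above about 55%, limit read from the data; inconclusive = mean below that limit but half or more replicates reach it; inactive = mean below it, under half of replicates reach it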;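 also: signal also drops with host cell toxicity which is not excluded here; higher percent means less beta-gal luminescence so fewer parasites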
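System: mouse NIH/3T3 fibroblasts infected with β-gal-expressing T. cruzi Tulahuen C4 / Input: NIH/3T3 cells, 5,000 per well / Buffer or medium: Low-serum DMEM with 2% FBS / Probe or stimulus: 5000 reporter trypomastigotes per well / Schedule: ≥90 h infection period, 3 h prior cell attachment / Measured by: GalScreen luminescence, 60 min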
Beta cell apopt: blocks beta cell apoptosis | INS-1E cytokine-induced death, ATP luminescence, 48 h; percent of positive-control rescue, neutral wells zero | protection from apoptosis, % (test concentration not listed) | 0.8% of 300,000 active;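 active = Every replicate reaches about 75%, or at least half do and their mean reaches it too, limit read from the data; inconclusive = At least half of replicates reach the limit but their mean does not; inactive = Under half of replicates reach the limit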;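 also: higher means more ATP so stronger rescue from cytokine killing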
H9c2 TAG inh: reduces triacylglycerol accumulation in H9c2 cells. 0.66% of 230,000 active. Nile Red lipid (TAG) fluorescence; cells loaded with 200 µM oleic acid. inhibition, % at 12.5 µM;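 active = pattern-corrected inhibition of lipid staining of at least 50% with the nuclear-stain viability signal not falling by more than 50%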
CSC inhib: cancer stem cell inhibition | inhibition, % at 7.5 µM | 1.1% of 300,000 active | cancer stem cell-like cells viability, luminescence; in the data active = inhibition above about 75%; inconclusive = no clear call, values can overlap the other calls; tested in HMLE shEcad cells
Each line names hits and unclear results; the compound was inactive in the other large screens. Sampled rows, rich in hits. Any-hit rate of the full collection: about 3.1%.

CCCCn1c(NC(=O)c2ccco2)c(S(=O)(=O)c2ccc(C)cc2)c2nc3ccccc3nc21	none (no result: A1 inh, Beta cell apopt, CSC inhib)
CC(C)(C)NCC1(CO)SC(N)=NC1=O (stereo not given)	T cruzi repl 57
COc1ccc2[nH]c3c(c2c1)CCN1C(=O)N([C@@H](C)C(=O)NC2CCN(Cc4ccccc4)CC2)C(=O)[C@]31C	T cruzi repl 64.0 (no result: Beta cell apopt, H9c2 TAG inh)
CN1CCN(c2ccc(NC(=O)c3ccc(-c4ccc(Cl)cc4)o3)cc2)CC1	CSC inhib 105.0
OC(COC(c1ccc(Cl)cc1)c1ccc(Cl)cc1)CN1CCN(c2ccccn2)CC1 (stereo not given)	none
COc1ccc(/C=C(\C#N)C(=O)NCc2ccccc2)cc1	none (no result: H9c2 TAG inh)
CN(C(=O)COc1ccc(S(=O)(=O)N2CCOCC2)cc1[N+](=O)[O-])C1CCS(=O)(=O)C1 (stereo not given)	none
C/C(=N\NC(=O)COc1ccccc1-c1ccccc1)c1cccnc1	none
C[C@@]12CCC=C[C@H]1[C@H](c1ccccc1Br)N(Cc1ccccc1)C2=O	none (no result: A1 inh, Calb FLC, T cruzi repl, Beta cell apopt, CSC inhib)
CC1CCc2c(sc(NC(=O)c3ccc(Cn4cc([N+](=O)[O-])cn4)o3)c2C#N)C1 (stereo not given)	none
Cc1cc(C)cc(NC(=O)c2ccc([N+](=O)[O-])o2)c1	none (no result: A1 inh, Beta cell apopt, H9c2 TAG inh, CSC inhib)
CCc1ccc(C(=O)NNc2cc(Cl)cc(Cl)c2)cc1	none (no result: T cruzi repl)
COCCNC(=O)C1CCCN(Cc2ccccc2)CC1 (stereo not given)	none (no result: A1 inh, Calb FLC, T cruzi repl, Beta cell apopt, CSC inhib)
Cc1ccc(OCCNC(=O)CNC(=O)c2ccc(Cl)c([N+](=O)[O-])c2)cc1	none (no result: Calb FLC, T cruzi repl)
CCCN1CCC(NC(=O)Cc2cccc(C)c2)CC1	none (no result: H9c2 TAG inh)
Fc1cccc(-n2cc(-c3ccccc3)c3c(=S)nc[nH]c32)c1	Calb FLC 101 (no result: H9c2 TAG inh)
CC(C)(C)[C@@H]1CCC(=O)N(CC[C@H](Sc2ccc(Br)cc2)c2ccccc2)CC1	CSC inhib 108 (no result: Calb FLC, T cruzi repl)
CC1=CC(=C(C#N)c2nc3ccccc3s2)C=C(C)N1Cc1ccco1	T cruzi repl 64 (no result: H9c2 TAG inh)
C[C@@H](CSc1ccc(Br)cc1)CN1CC[C@H](NC(=O)OCc2ccccc2)CCC1=O	CSC inhib 91 (no result: Calb FLC, T cruzi repl)
CCOc1ccc(CCN2C(=S)N([C@@H](CC(C)C)CN3CCCC3CN3C(=S)NC[C@@H]3Cc3ccc(O)cc3)C[C@@H]2Cc2ccc(O)cc2)cc1 (stereo not given in full)	none (no result: A1 inh, Calb FLC, T cruzi repl, Beta cell apopt, CSC inhib)
CC(=O)Nc1ccc(NC(=O)CCCn2cnc3ccccc3c2=O)cc1	A1 inh inconclusive (no result: H9c2 TAG inh)
CCOC(=O)C1=C(CC)Nc2ccccc2N=C1NC(=O)c1cc(C)on1	none (no result: Calb FLC, T cruzi repl, CSC inhib)
[O-][N+]1=c2ccc(Nc3ccccc3)cc2=NC12CCCCC2	Calb FLC 108, Beta cell apopt 107, CSC inhib 80 (no result: H9c2 TAG inh)
CNCc1ccccc1Sc1ccc(O)c(O)c1	Calb FLC 107, CSC inhib 85 (no result: H9c2 TAG inh)
C/C(=N\NC(=O)COc1ccccc1-c1ccccc1)c1ccccn1	T cruzi repl 71, Beta cell apopt 81
COc1ccc(-c2ccc3c(c2)C2CC3CCN2C(=O)C(C)(C)C)cc1 (stereo not given)	none (no result: A1 inh, Calb FLC, T cruzi repl, Beta cell apopt, CSC inhib)
COc1cc(/C=N/Nc2nc(Nc3ccccc3)nc(-n3nc(C)cc3C)n2)cc(OC)c1OC	T cruzi repl 54.5, CSC inhib 102.4 (no result: H9c2 TAG inh)
Cc1cc(NC(=O)c2cc([N+](=O)[O-])ccc2Cl)no1	none
COc1ccccc1NC(=O)c1nc(S(=O)(=O)Cc2ccccc2)ncc1Cl	Beta cell apopt 77 (no result: H9c2 TAG inh)
O=C(O)CC12CC3CC(C1)CC(n1ncc(N4CCC5(CC4)OCCO5)c(Cl)c1=O)(C3)C2	none
COC(=O)c1ccc(/C=C/c2c(-c3ccc(OC)cc3)oc3ccc(N4CCOCC4)cc23)cc1	CSC inhib 109.0
COc1ccc(NC(=O)Cn2nnc(-c3ccccc3NC(=O)C3CC3)n2)cc1	none (no result: H9c2 TAG inh)
COc1cc(CN2CCCC(C(=O)c3ccccc3SC)C2)cc(OC)c1 (stereo not given)	T cruzi repl 68 (no result: H9c2 TAG inh)
Fc1cccc(Cc2noc(CN3CCCN(C4Cc5ccccc5C4)CC3)n2)c1	T cruzi repl 57
COc1ccc(OC)c(S(=O)(=O)ON2C(=O)c3ccccc3C2=O)c1	none (no result: H9c2 TAG inh)
COc1cccc(-c2cc(-c3cccnc3)nc(N)c2C#N)c1	none
CC(C)(C)[C@@H]1COC(=O)[C@H](Cc2ccc(F)cc2)C/C=C\C[C@@H](CC(=O)NCCO)C(=O)N1	none (no result: Calb FLC, T cruzi repl, CSC inhib)
O=C(NCc1cccnc1)Nc1ccc(Br)cc1	none
O=C1C=C(NCCc2cc(Br)c(O)c(Br)c2)C(=O)c2ncccc21	H9c2 TAG inh 52.8 (no result: A1 inh, Calb FLC, T cruzi repl, Beta cell apopt, CSC inhib)
O=S(=O)(CC=CCS(=O)(=O)c1ccccc1)c1ccccc1	none (no result: A1 inh, Calb FLC, T cruzi repl, Beta cell apopt, CSC inhib)
Cc1ccc[n+](CC(=O)/C=C2\N(C)c3ccccc3C2(C)C)c1	none
Cc1ccc(SCC(=O)OCC(=O)N(CCC#N)c2ccccc2)cc1C	none
COc1ccc(-c2cc3nc(NCC4CCCCC4)n(C)c(=O)c3s2)cc1OC	none (no result: A1 inh, Calb FLC, T cruzi repl, Beta cell apopt, CSC inhib)
Cn1c(N2CCN(C(c3ccccc3)c3ccccc3)CC2)nc2ccccc21	none
CCN(CC)c1ccc(/C=N/NC(=O)Cc2cccs2)c(O)c1	Beta cell apopt 92 (no result: H9c2 TAG inh)
O=C1CC(c2ccc(F)cc2)CC2=C1C=Nc1ccccc1N2 (stereo not given)	CSC inhib 103.1
CCN1/C(=C/c2ccc3ccccc3[n+]2CC)C=Cc2ccccc21	Calb FLC 105.1, Beta cell apopt 107.7
Cc1c(-c2cccc(Cl)c2)nc2ccccc2c1C(=O)OC/C(O)=C(\C#N)c1nc2ccccc2[nH]1	Beta cell apopt 97.2, CSC inhib 97.7
Cc1cc2cccc(C)c2nc1SCC(=O)NNC(=O)c1ccco1	none
Cc1ccc(NC(=O)c2cc(N3C(=O)C=CC3=O)ccc2N2CCOCC2)cc1	T cruzi repl 59 (no result: A1 inh, Beta cell apopt, CSC inhib)
C/C(=N\NC(=O)COc1ccccc1-c1ccccc1)c1ccc(O)cc1O	T cruzi repl 77, Beta cell apopt 81
CCOC(=O)c1c(C)[nH]c(C)c1C(=O)COC(=O)c1cccs1	none (no result: Calb FLC, T cruzi repl)
CC(C)c1ccc2c(c1)C1(NN=C(c3ccccc3)S1)C(=O)N2 (stereo not given)	Calb FLC inconclusive, T cruzi repl 65.8, CSC inhib 116.1
Cc1ccc(N(CC(=O)Nc2ccc(-c3nc4ccc(C)cc4s3)cc2)S(C)(=O)=O)cc1	none
Cc1cccc(NC2=Nc3ccccc3N3C2=Nc2c(c(C)nn2-c2ccccc2)C3c2ccc(O)c(O)c2)c1 (stereo not given)	CSC inhib 100 (no result: H9c2 TAG inh)
CCNC(=S)N/N=C1\CCCCc2ccccc21	none (no result: H9c2 TAG inh)
O=C(/C=C/c1ccc2c(c1)OCO2)Nc1nc(-c2ccccc2)cs1	CSC inhib 99 (no result: Beta cell apopt)
Cc1nn2c(COc3ccc(NC(=O)c4ccccc4Cl)cc3)nnc2c2ccccc12	CSC inhib 90 (no result: H9c2 TAG inh)
CCOc1ccc(OCCn2c(S(=O)(=O)O)nc3c(N)ncnc32)cc1	none (no result: H9c2 TAG inh)
CC1(C)C[C@H](O)[C@]2(CO)CC[C@]3(C)C(=CCC4[C@@]5(C)CC[C@H](O)C(C)(C)C5CC[C@]43C)[C@@H]2C1 (stereo not given in full)	none (no result: Calb FLC, T cruzi repl, H9c2 TAG inh)
COc1ccc(Nc2nc(N)c([N+](=O)[O-])c(NC3CCCCC3)n2)cc1	CSC inhib 101 (no result: H9c2 TAG inh)
